Measured values from different studies.
Compare with care: the assays were run in different laboratories.
Target: Carbonic anhydrase 2 (CA2, Homo sapiens, UniProt P00918)
Effect on: enzyme activity
Action: inhibitor

Compound	test	quantity	value
O=C(Nc1ccc2c(c1)C=CCP(=O)(O)O2)c1ccc([N+](=O)[O-])cc1	stopped-flow	Ki	> 10 µM
Cc1c(Cl)c(=O)oc2cc(OCCCC[Se]C#N)ccc12	stopped-flow	Ki	> 100 µM
O=C(Nc1ccc2c(c1)C=CCP(=O)(O)O2)c1ccc(Cl)cc1	stopped-flow	Ki	> 10 µM
CC(C)c1cc2c(c(O)c1O)[C@@]13CCCC(C)(C)[C@@H]1[C@H](OC3=O)[C@H]2O		Ki	0.00499 µM
Cc1cc(=O)oc2cc(OCCCC[Se]C#N)ccc12	stopped-flow	Ki	> 100 µM
O=C(Nc1ccc(F)cc1)Nc1ccc2c(c1)C=CCP(=O)(O)O2	stopped-flow	Ki	> 10 µM
COc1ccc(C(=O)[C@@H]2[C@@H](c3ccc(OC)cc3)[C@@H]3c4ccccc4/C(=N/NC(N)=S)[C@@H]3[C@H]2c2ccc(OC)cc2)cc1 (racemic)	absorbance	IC50	0.992 µM
O=C(Nc1ccc2c(c1)C=CCP(=O)(O)O2)c1ccc(F)cc1	stopped-flow	Ki	> 10 µM
CC(C)c1cc2c(c(O)c1O)[C@@]1(C(=O)O)CCCC(C)(C)[C@@H]1CC2		Ki	0.0042 µM
NC(=S)N/N=C1/c2ccccc2[C@@H]2[C@H]1[C@@H](c1ccsc1)[C@H](C(=O)c1ccsc1)[C@H]2c1ccsc1 (racemic)	absorbance	IC50	0.523 µM
CC(C)c1cc2c(c(O)c1O)[C@@]13CCCC(C)(C)[C@@H]1C[C@@H]2OC3=O		IC50	0.00547 µM
Cc1ccc([C@@H]2[C@@H](C(=O)c3cccs3)[C@H](c3ccco3)[C@H]3/C(=N\NC(N)=S)c4ccccc4[C@H]32)cc1 (racemic)	absorbance	IC50	0.844 µM
CC(C)c1cc2c(c(O)c1O)[C@@]13CCCC(C)(C)[C@@H]1[C@@H](O)[C@@H]2OC3=O		IC50	0.00578 µM
Cc1ccc(NC(=O)Nc2ccc3c(c2)C=CCP(=O)(O)O3)cc1	stopped-flow	Ki	> 10 µM
NC(=S)N/N=C1/c2ccccc2[C@@H]2[C@H]1[C@@H](c1ccc(F)cc1)[C@H](C(=O)c1ccc(F)cc1)[C@H]2c1ccc(F)cc1 (racemic)	absorbance	IC50	0.605 µM
